This is a sample that favours compounds with a hit; in the whole collection about 4.6% have one here.
OX1R antag-1: OX1R (HCRTR1) antagonists, primary screen, fluorescence, CHO/OX1R cells, Fluo-8 calcium, orexin A. AID 434989, 2010. Orexin/Hypocretin receptor type 1 (Homo sapiens), O43613. Fluo-8 calcium fluorescence. 330,000 compounds, 0.43% hits. inhibition, % at 5 µM;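 active = inhibition above its plate's threshold, mean inhibition of all tested compounds on the plate plus 3 SD, cut at about 37% in these data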
OX1R antag-2: antagonists of human orexin 1 receptor (OX1R); AID 485270, 2010; OX1R-expressing cells, FRET antagonist read-out; inhibition, % at 6.6 µM; 330,000 compounds, 1.8% hits; in the data active = inhibition mostly above about 38%, no sharp cut-off; inactive = mostly below about 40%
GPR7 antagonist: GPR7 receptor antagonists, primary screen, cell-based, fluorescence, single concentration; 290,000 compounds, 1.1% hits; inhibition, % at 4.4 µM; AID 1861, 2009; Neuropeptides B/W receptor type 1 (Homo sapiens), P48145; GPR7-expressing cells, fluorescence antagonist assay; in the data active = inhibition above about 16%, passing the limit was not always enough;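 also: cells stimulated with the agonist NPW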
CHO parental Ca: ATP-evoked calcium signal inhibitors, parental CHO, primary screen, counter-screen for OX1R antagonist project, cell-based, fluorescence, Fluo-8 calcium dye | parental CHO-K1, ATP-induced calcium, Fluo-8 fluorescence | inhibition, % at 5.6 µM | 330,000 compounds, 0.63% hits | AID 463079, 2010;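 active = inhibition above that plate's mean sample inhibition plus 3 SD, cut at about 26% in these data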
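Measured by: calcium-sensitive Fluo-8 fluorescence / Test system: CHO parental line / Controls: ATP-challenged DMSO wells low, unchallenged DMSO wells high / Measure: % inhibition / Compound: single nominal dose of 5.6 µM per compound / Replicates: single well per compound, no replicates / Reagent: ATP as calcium-mobilizing challenge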
TAAR1 agonist: human TAAR1 agonists, primary screen, Fluo-8 calcium fluorescence, CHO RD-HGA16 cells; Trace amine-associated receptor 1 (Homo sapiens), Q96RJ0; vehicle wells 0%, saturating PEA agonist 100%; activation, % at 3 µM; 360,000 compounds, 0.99% hits;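 active = activation above the mean activation of all test compounds in the run plus 3 SD, cut at about 38% in these data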
Target sequence (Q96RJ0 whole entry, looked up): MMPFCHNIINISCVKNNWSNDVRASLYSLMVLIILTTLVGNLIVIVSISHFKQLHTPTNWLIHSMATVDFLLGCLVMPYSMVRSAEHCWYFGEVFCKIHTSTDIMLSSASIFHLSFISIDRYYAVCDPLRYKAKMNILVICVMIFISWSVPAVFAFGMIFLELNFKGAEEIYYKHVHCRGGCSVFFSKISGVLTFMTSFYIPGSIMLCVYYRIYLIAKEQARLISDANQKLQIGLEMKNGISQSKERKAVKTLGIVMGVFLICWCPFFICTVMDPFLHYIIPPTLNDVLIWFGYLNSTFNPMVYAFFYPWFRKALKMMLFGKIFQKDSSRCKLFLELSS
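System: CHO-derived RD-HGA16 cells with stable Gα16 and human TAAR1. Times: 17-24 h plating, Fluo-8 75 min 37 °C, 30 min RT. Measured by: calcium-sensitive Fluo-8 signal, excitation 470-495, emission 515-575 nm. Read-out basis: % activation relative to PEA EC100 response. Control set: DMSO and PEA EC100. Repeats: no replicates (n 1).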
TAAR1 antag: human TAAR1 antagonists, primary screen, Fluo-8 calcium fluorescence, CHO RD-HGA16 cells. Trace amine-associated receptor 1 (Homo sapiens), Q96RJ0. antagonist. inhibition, % at 3 µM. 360,000 compounds, 1.5% hits;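 active = inhibition above a per-plate cutoff, the mean inhibition of test compounds on that plate plus 3 SD, cut at about 49% in these data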
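Material: CHO RD-HGA16 cells bearing hTAAR1; compound dosing: one-point dosing, 3 µM nominal final; schedule: dye loading 75 min at 37 °C, then 30 min room temperature; measured by: calcium fluorescence with Fluo-8; control set: vehicle and agonist controls; replication: n of 1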
TAAR1 ag conf: human TAAR1 agonists, retest of hits, confirmation, Fluo-8 calcium fluorescence, CHO RD-HGA16 cells; shares compounds with TAAR1 agonist; scaled: DMSO 0%, maximal phenethylamine 100%; activation, % at 3 µM; 2,400 compounds, 82% hits;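 active = activation above a cutoff set at the run's mean compound activation plus 3 SD, cut at about 39% in these data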
Ga16 ag counter: nonselective calcium mobilization agonists, CHO-Ga16 cells, counter-screen for hTAAR1 agonist project, cell-based, fluorescence, CHO-Ga16 parental line; shares compounds with TAAR1 agonist; Fluo-8 calcium fluorescence; normalized to maximal ATP response, DMSO zero; activation, % at 3 µM; 2,400 compounds, 50% hits;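 active = activation above the run cutoff, the mean activation over all tested wells plus 3 SD, cut at about 12% in these data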
TAAR1 desens: TAAR1 desensitization by agonist hits, confirmation, counter-screen for TAAR1 agonist project, cell-based, fluorescence, tachyphylaxis. shares compounds with TAAR1 agonist. CHO RD-HGA16 hTAAR1, Fluo-8 calcium, beta-PEA response inhibition. inhibition, % at 3 µM. 2,400 compounds, 46% hits. AID 651951, 2012;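 active = inhibition above the run cutoff, the mean inhibition of all test compounds plus 3 SD, cut at about 49% in these data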;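 also: beta-PEA stimulus applied at its EC80; loss of beta-PEA calcium signal after compound pretreatment read as receptor desensitization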
Ga16 antag count: inhibition of ATP-evoked calcium response in CHO-Ga16 cells, counter-screen for TAAR1 agonist project, cell-based, fluorescence | shares compounds with TAAR1 agonist | CHO-Ga16 ATP-induced calcium, Fluo-8 fluorescence | inhibition, % at 3 µM | 2,400 compounds, 39% hits;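 active = inhibition above the plate's mean compound inhibition plus 3 SD, computed per plate, cut at about 22% in these data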
Hits are given with their value; - = inactive; . = not tested or not shown.

SMILES | OX1R antag-1 | OX1R antag-2 | GPR7 antagonist | CHO parental Ca | TAAR1 agonist | TAAR1 antag | TAAR1 ag conf | Ga16 ag counter | TAAR1 desens | Ga16 antag count
COC(=O)c1ccc(CNCC(O)COc2ccc(-c3ccccc3)cc2)cc1 (stereo not drawn) | - | - | - | - | 56 | - | - | 22 | - | 30
COc1cc(C(=O)CCN2CCC(c3ccccc3)C2)cc(OC)c1OC (stereo not drawn) | - | - | - | - | 92.2 | 85.8 | 105.2 | - | 95.6 | -
CCn1ncc([N+](=O)[O-])c1C(=O)N1CCc2ccccc2C1 | - | - | - | - | 41.8 | - | - | - | - | -
OCC[C@H]1C[C@@H](O)[C@H](O)[C@@]2(Cc3ccccc3O2)O1 | - | - | . | - | - | - | . | . | . | .
CCCCNC(=O)C1(C)CCCCN1C(=O)c1c(Cl)cccc1Cl (stereo not drawn) | . | . | . | . | - | - | . | . | . | .
CCCCOc1ccc(C(=O)Nc2ccc(N3CCN(C)CC3)cc2)cc1 | - | - | - | - | 48 | - | 68 | - | 68 | -
Cc1csc(Nc2nc(N)c(C(=O)Nc3ccccc3)o2)n1 | - | - | - | - | - | - | . | . | . | .
O=S(=O)(Nc1cccnc1)c1ccc(C2CCCCC2)cc1 | 42.1 | - | - | 34.7 | 55.7 | - | 71.2 | 27.7 | - | 30.8
CC(C)[C@H](NC(=O)c1ccccc1)C(=O)N1CCC[C@H]1C(=O)NCCc1ccccc1Cl | . | . | . | . | 79.6 | 83.4 | 95.8 | - | 93.1 | -
C=CCN=C1NC(c2ccc(Cl)cc2)C(C(=O)OC)=C(C)N1Cc1cccc(C(F)(F)F)c1 (stereo not drawn) | . | . | . | . | 65.1 | 74.9 | 76.2 | 46.5 | 89.3 | 71.5
CC(=O)c1ccc(OCC(O)COc2ccc(C(C)=O)cc2)cc1 | - | - | - | - | - | - | . | . | . | .
COc1ccc(CCNC(=O)c2cc3c(=O)n4ccccc4nc3n(CC3CCCO3)c2=N)cc1 (stereo not drawn) | . | . | . | . | - | - | . | . | . | .
Cc1cc2cc(CNC(=O)C3CCCC3)ccc2n1C | - | - | . | - | - | - | . | . | . | .
COc1ccccc1CCn1cnc(Cc2ccccc2)c1C(C)C | . | . | . | . | 54 | - | 72 | - | 59 | 22
O=C(NC(=S)NNC(=O)c1cc2ccccc2cc1O)c1ccco1 | - | - | - | - | 75 | - | 44 | 37 | - | 25
O=C1C(SCCO)=C(SCCO)C(=O)c2ccccc21 | 47 | 67 | . | 48 | 67 | 84 | 71 | 49 | 83 | 74
CC(C)c1ccc(CNC(=O)C(=O)Nc2nccs2)cc1 | - | - | - | - | - | - | . | . | . | .
Cc1cccc(NC(=O)Cc2ccc(F)cc2)c1 | - | - | - | - | - | - | . | . | . | .
O=C(NNC(=S)NC(=O)C12CC3CC(CC(C3)C1)C2)c1ccncc1 | - | - | - | - | 155.3 | 93.0 | 121.7 | 102.7 | 72.5 | 55.3
O=C(N[C@H](Cc1ccccc1)C(=O)NCC1CCCCC1)[C@H]1O[C@@H](n2ccc(=O)[nH]c2=O)[C@H](O)[C@@H]1O | . | . | . | . | - | - | . | . | . | .

Bioassay records deposited in PubChem by The Scripps Research Institute Molecular Screening Center.
